Measured values reported in ChEMBL document CHEMBL2331480, “Novel naphthoquinone derivatives: synthesis and activity against human African trypanosomiasis” (Bioorg Med Chem Lett, 2013).
pIC50: −log10 of the molar value.

Columns and labels:
L6 = assay: Cytotoxicity against rat L6 cells after 72 hrs by SRB assay; assay type: cell-based; settings: L6, 72 h
Procedure, shortened: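 L-6 rat skeletal myoblasts seeded at 2 × 10^3 cells/100 µL in DMEM with 10% heat-inactivated FBS onto threefold serially diluted compounds, with solvent blanks; 72 h at 37 °C, 5% CO2. Cells fixed with TCA (10% final, 4 °C, 1 h), stained 45 min with 0.4% SRB in 1% acetic acid, dye solubilized in 10 mM Tris base pH 10.5.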

[1] = system: Trypanosoma brucei rhodesiense; assay: Antitrypanosomal activity against Trypanosoma brucei rhodesiense after 48 hrs by CellTiter-Glo assay; assay type: functional, organism-based
Procedure, shortened: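 T. b. rhodesiense bloodstream forms isolated from infected blood (citrate-glucose anticoagulant, diluted in HMI-9, low-speed spin), grown at 37 °C, 5% CO2 in HMI-9 with 10% heat-inactivated FBS and 10% Serum Plus. Compounds in DMSO pin-transferred onto diluted culture; 48 h at 37 °C; CellTiter-Glo read […] as percent of control; IC50 calculated.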

Row | SMILES | pIC50 [1] | pIC50 (L6)
1 | Cc1ccccc1NC1=C(Cl)C(=O)c2cccc([N+](=O)[O-])c2C1=O | 5.40 | 3.71
2 | O=C1C(Cl)=C(Nc2ccccc2C(F)(F)F)C(=O)c2ccccc21 | 6.82 | 3.51
3 | O=C1C(Nc2ccccc2C(F)(F)F)=C(Nc2ccccc2C(F)(F)F)C(=O)c2ccccc21 | 6.35 | 3.53
4 | O=C1C(Cl)=C(Nc2ccccc2)C(=O)c2ccccc21 | 6.77 | 3.38
5 | Cc1ccccc1NC1=C(Nc2ccccc2C)C(=O)c2ccccc2C1=O | 4.70 | < 3.35
6 | O=C1C(Cl)=C(Nc2ccc(C(F)(F)F)cc2)C(=O)c2c1cccc2[N+](=O)[O-] | 5.70 | 3.92
7 | Cc1ccccc1NC1=C(Cl)C(=O)c2c(cccc2[N+](=O)[O-])C1=O | 5.52 | 3.68
8 | Cc1cccc(NC2=C(Cl)C(=O)c3ccccc3C2=O)c1 | 4.74 | < 3.35
9 | Cc1ccccc1NC1=C(Cl)C(=O)c2ccccc2C1=O | 4.74 | < 3.35
10 | Cc1cccc(NC2=C(Nc3cccc(C)c3)C(=O)c3c(cccc3[N+](=O)[O-])C2=O)c1 | 4.82 | 3.71
11 | O=C1C(Nc2ccc(C(F)(F)F)cc2)=C(Nc2ccc(C(F)(F)F)cc2)C(=O)c2c1cccc2[N+](=O)[O-] | 5.40 | 4.01
12 | O=C1C(Nc2ccccc2C(F)(F)F)=C(Nc2ccccc2C(F)(F)F)C(=O)c2c1cccc2[N+](=O)[O-] | 7.05 | 4.06
13 | Cc1ccc(NC2=C(Nc3ccc(C)cc3)C(=O)c3c(cccc3[N+](=O)[O-])C2=O)cc1 | 4.92 | 3.76
14 | O=C1C(Cl)=C(Nc2ccccc2C(F)(F)F)C(=O)c2c1cccc2[N+](=O)[O-] | 7.15 | 4.12

Further compounds by rising pIC50 [1], results first:

Row | pIC50 [1] | SMILES | pIC50 (L6)
15 | 4.62 | Cc1ccc(NC2=C(Nc3ccc(C)cc3)C(=O)c3ccccc3C2=O)cc1 | < 3.35
16 | 4.68 | Cc1cccc(NC2=C(Nc3cccc(C)c3)C(=O)c3ccccc3C2=O)c1 | < 3.35
17 | 4.70 | Cc1ccc(NC2=C(Cl)C(=O)c3ccccc3C2=O)cc1 | < 3.35
18 | 4.96 | Cc1cccc(NC2=C(Cl)C(=O)c3c(cccc3[N+](=O)[O-])C2=O)c1 | 3.65
19 | 5.00 | Cc1cccc(NC2=C(Cl)C(=O)c3cccc([N+](=O)[O-])c3C2=O)c1 | 3.67
20 | 5.10 | Cc1ccc(NC2=C(Cl)C(=O)c3cccc([N+](=O)[O-])c3C2=O)cc1 | 3.73
21 | 5.15 | Cc1ccccc1NC1=C(Nc2ccccc2C)C(=O)c2c(cccc2[N+](=O)[O-])C1=O | 3.73
22 | 5.22 | Cc1ccc(NC2=C(Cl)C(=O)c3c(cccc3[N+](=O)[O-])C2=O)cc1 | 3.77
23 | 5.70 | O=C1C(Nc2ccc(C(F)(F)F)cc2)=C(Nc2ccc(C(F)(F)F)cc2)C(=O)c2ccccc21 | 3.56
24 | 6.10 | O=C1C(Nc2ccc(C(F)(F)F)cc2)=C(Cl)C(=O)c2c1cccc2[N+](=O)[O-] | 3.94
25 | 6.10 | O=C1C(Cl)=C(Nc2ccc(C(F)(F)F)cc2)C(=O)c2ccccc21 | 3.53
26 | 6.17 | O=C1C(Nc2ccccc2)=C(Nc2ccccc2)C(=O)c2ccccc21 | 3.42
27 | 7.30 | O=C1C(Nc2ccccc2C(F)(F)F)=C(Cl)C(=O)c2c1cccc2[N+](=O)[O-] | 4.02
